In the EternaBench riboswitch data:

Tested on: MS2 coat protein
Assay: apparent Kd, MS2 coat protein; higher = weaker binding; RNA-MaP array; FMN 200 µM where present
Summary of the method: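 The apparent Kd is reported as the median of filtered per-cluster binding-curve fits. To get these curves, designs transcribed by stalled E. coli RNA polymerase on Illumina sequencing-chip clusters were titrated with SNAP-549-labelled MS2 coat protein from 0.7 or 1.5 nM, doubling to 3 µM. Titrations were run without and then with constant ligand in 100 mM Tris-HCl pH 7.5, 80 mM KCl, 4 mM MgCl2, BSA, DTT, yeast tRNA and Tween-20, and green signal was normalised to red-channel RNA signal and control-cluster median Fmax.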

[1] = designed as: ON switch for flavin mononucleotide, no ligand
[2] = ligand present: flavin mononucleotide, designed as: ON switch for flavin mononucleotide
[3] = designed as: OFF switch for flavin mononucleotide, no ligand
[4] = ligand present: flavin mononucleotide, designed as: OFF switch for flavin mononucleotide

Sequence	apparent Kd [1] [nM]	apparent Kd [2] [nM]	apparent Kd [3] [nM]	apparent Kd [4] [nM]
AUAAUGCGUGCUACGCAAAAUAACGCAGAAGGCCAACAUGAGGAUCACCCAUGUAAAAGAAAGAUGGAGGAUAUGCGGUUUGGC	51	6.74	–	–
GGAUGUCAAAGACAUCCUUAACGAACAUGAGGAUCACCCAUGUAGGAUAUGCUACUCAAAGAGUAGCAGAAGGACAUGUGCCUU	–	–	34.5	270
CCGUAGGGAGGAUAUCCAAUAUAUGACAUGAGGAUCACCCAUGUUUCCACUCGUACCUCCGGAGAAGGCCCAUCCC	–	–	24.9	22.3
AGAUCACAUGAGGAUCACCCAUGUGAGGAUAUGAUACUAUGUACUUCGGUACAUAGUAUCAGAAGGCAUGUGAA	–	–	43.5	41.1
GGAUGACAAAGUCAUCCAUUACGAACAUGAGGAUCACCCAUGUAGGAUAUGCAACUCAAAGAGUUGCAGAAGGACAUGUGUCUU	–	–	29.6	146
UUCUCGAUGUAGAAGGCCGCGUCCGGCUCACGCGGAGGAUAUACAUGAGGAUCACCCAUGUGUCUGUGGCUUAUAAGGUACGGA	–	–	98.8	67.7
ACUGCAUAGUCAGGAUAUGCAAAAGCAGAUGCAAAGCAUCUGAACAACACAUGAGGAUCACCCAUGUAGAAGGGACUGUGCAGU	–	–	23.3	22.4
CUAUGAAGAAUAGGAUAUUCGAUCAUGAGGAUAGAAGAAGGGUUACAUGAGGAUCACCCAUGUAUGCACAUGAGGAUCCCUUAG	–	–	167	195
GAUAGAGAGCAGGAUAUCUUGGGUAAGUAUCGUAGAGAAGGGCUCACAUGAGGAUCACCCAUGUGGUCCAAGAU	–	–	14.2	32.6
AGAAACUACGAGAAGGACAUAUGACCAAGAACAAACAUGAGGAUCACCCAUGUAGGAUAUCGUAGUUUCAGGAUCGUGAGAUCA	–	–	6.29	12.9
UGGUACUAGGGAGGAUAUGGGAAGAUACAUGAGGAUCACCCAUGUUUGAGAAUGCCGAGAGGCAACUAGAAGGCCCUAGUACCU	430	18.1	–	–
GGGCUGGUAACAGGAUAUCGUGCCUGGCCGGAUUACAUGAGGAUCACCCAUGUCGUUGGAACCAACGAGAAGGGUUGCCUCCCA	371	102	–	–
GCAGCACAUGAGGAUCACCCAUGUCUUCGGAGUCGAGGAUAUGGUCACUGUAAACAGUGGCCAGAAGGCGAGUUGC	31.7	27.2	–	–
UGAUCGAGAGAUCUUAGAUUCUGCAAGGAUAUGCAAGAGUUGCGCUUUACAUGAGGAUCACCCAUGUAGAAGGUGUAGAGUCUA	–	–	6.27	6.62
CGGGCGCGAGGAUAUACAUGAGGAUCACCCAUGUAACGGGUUUGAAUCGGGCUUGCGUGUAGAAGGUGUGUUUG	–	–	86	73.8
AAAAGACAUGAGGAUCACCCAUGUGAAAACAUACAAGGAUAUGUGUGGAAACCGUACUAUACAGAAGGUGUAUGUC	34.8	20	–	–
UGGUACAACGGAGGAUAUCAUGUAGAUACAUGAGGAUCACCCAUGUCGAUGGAGACAUCGGAGAUUGAGAAGGCCGUUGUACCU	692	30.1	–	–
GGAGCCGGCACUGAGGAUAUUCAUAUUAAAACAUGAGGAUCACCCAUGUAGGCCAGAAGGCCUUGGGAGAAGGCAGGUCGGCUCG	423	27.9	–	–
GAUUUACAUGAGGAUCACCCAUGUGAGGAUAUGGAAUGGCUCAUUGUCUGAUUUCCUUCUAGAAGGCACAUCUU	–	–	43.7	51
UGUCGGAGCAGAGGAUAUUACAUGAGGAUCACCCAUGUAUGAACCAAUAGCUGGAAUCAGCAAUGUAAGAAGGCUGCUCCGACA	–	–	17.5	167
GUAGAGUAGUGAGGAUAUACGAGAUCGAUAGAUCGGCGAUCCAAUUAUACAUGAGGAUCACCCAUGUAGAAGGCACUUCUCUAC	–	–	12.6	116

Sequence	apparent Kd [1] [nM]	apparent Kd [2] [nM]	apparent Kd [3] [nM]	apparent Kd [4] [nM]
AUCCAGCGAGGAUAUACUUUGAUUUUUUCGUUUUGUCUCGAACAUGAGGAUCACCCAUGUAGAAGGUGCUUCAC	–	–	67.1	59.8
UUUAUUUAGGCAGGAUAUACAUGUAUAUAUAUUUCUUUAUAUCUUAUUACAUGAGGAUCACCCAUGUAGAAGGGCCUUCUUAUA	–	–	26.7	30.6
ACAUUUUAUGCAGGAUAUUGACAUAGGAUUAAACAAGAAGGGCAUUACAUGAGGAUCACCCAUGUUUUAUUGGUAUAUAAGUUC	–	–	–	14
CGUGCUUAUGUAGGAUAUGGUUAUCUAUGUCUAGUUACUAGACAUAGAUAACCAGAAGGACAUGAGGAUCACCCAUGUAGCACG	–	–	14.6	25.8
ACAUACUAUCGAGGAUAUCGGUAAGAAAAGUUACGAGAAGGCGAUUAUAAAUUUAUAUUAUUAUACAUGAGGAUCACCCAUGUA	20.9	21.3	–	–
GGUGGCCGAGGAUAUACGGACGUGUCGCCGGGUGUCGUGGGACAUGAGGAUCACCCAUGUAGAAGGUGGUUGUC	–	–	187	147
GACCUCCCUGUAAGGAUAUCCGUGCAUCAAAGCAAGGAGAAGGUACAUGAGGAUCACCCAUGUCACCCGCGUUA	–	–	14.7	21
GGUGCGUAUGUGAGGAUAUGCUGGUCCUUGGAUCAGCAGAAGGCACAUGAGGAUCACCCAUGUGGUGUCGUGCC	–	–	114	20.8
UGUCCAUAGCAGAAGGACAUGAGGAUCACCCAUGUAAUAAAACAUCCAAAUGUAGGAUAUGCUAUGGACUAAGAGCGAAAGCUC	–	–	28.9	606
UGGUCAUGAUCAGGAUAUUAACAUGGGCUACAUUAAGAAGGGAUAGUGAGAUACGAACUGAACAUGAGGAUCACCCAUGUUGUU	240	104	–	–
GGUGGCGUGAUAACGCUAGAUAUAACAUGAGGAUCACCCAUGUAGGAUAUCCCGCCGAGAGGGCGGGAGAAGGACAAUCAAUGG	–	–	45.2	47.2
AGCUAGUCAGGAUAUACAUGAGGAUCACCCAUGUAAACUUUUAGUUUAAUUUGAAUGUGUAGAAGGGACAUAAA	–	–	21.7	24.1
UUUCCCUGUGUGAGGAUAUACUUGUUUGGGUUUUUGUAGAAGGCACAUGAGGAUCACCCAUGUACUCUGUCGUG	–	–	23.3	55.8
GUAGCAUUCUGAGGAUAUCCAUACCGGAAACGGACAUGAGGAUCACCCAUGUGGCGAAAGCCUUGGGAGAAGGCAGUAUGCUAC	4.87	4.34	–	–
CUUUCGUUAGCAGGAUAUGGACAGGCCUGUCCGUCUUGAGUCUGUAACAUGAGGAUCACCCAUGUCCAGAAGGGCUCGAAGGGA	–	–	8.04	15
GUUCUGCCUCCUGCCGGAACAUGAGGAUCACCCAUGUUGCCUGAGGAUAUCCUAUGGCUCCCACAGGAGAAGGCAGGCAACAUA	–	–	86.2	371
CGCGAACAUGAGGAUCACCCAUGUGAAAAACAUAGAGGAUAUGUCGCAUGCGUGUAAAAGACAGAAGGCUAUCGCG	76.7	27.9	–	–
GAUUAACAUGAGGAUCACCCAUGUGAGGAUAUGAACUAGACCACUUACCCGAUAUUGUUCAGAAGGCGCAUUCU	–	–	34.1	39.5
UUGUUUUUUGAGGAUAUGCGACGUUUUUUCGUCGUAGAAGGCGAUACAUGAGGAUCACCCAUGUUUAUGGGCAU	–	–	124	169
UGAUAACAUGUAGGAUAUGCAGCAUUGACCACUGCAGAAGGACAUGAGGAUCACCCAUGUAUCCAUACUAUGGGAUCACGCAAU	–	–	24	85.5
UGUUACUAGUAAGGAUAUACUAGCGAUAAGCUAGUAGAAGGUACAGUCUUUUGUAUAUCAUGUUUACAUGAGGAUCACCCAUGU	9.09	7.49	–	–
